Most compounds without a hit are left out; they make up all but 1.8% or so of the library.
Wee1 degr inh: blocks degradation of human Wee1 kinase; 220,000 compounds, 1.2% hits; AID 1321; P30291; HeLa Luc-Wee1K328M stability, luciferase luminescence; 100% = proteasome inhibitor MG132 effect; reporter increase, % at 5 µM;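 active = activation above the mean of all tested compounds plus 3 SD, set per screening run, cut at about 8.8% in these data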;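 note: cells exposed to compound for 20 h before luminescence read; 0% = DMSO alone and 100% = MG132 at 30 µM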
thrombin 1536: thrombin (human) inhibition; AID 1046; 220,000 compounds, 0.26% hits; alpha-thrombin, Boc-VPR-AMC fluorogenic substrate cleavage; inhibition, % at 5 µM;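 active = inhibition at or above 40%; inactive = inhibition below 40%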;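 note: 0% = enzyme with no compound and 100% = wells without enzyme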
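Assay system: human alpha-thrombin enzyme. Reagent: Boc-VPR-AMC substrate, 15 µM final. Compound dosing: one concentration per compound, 5 µM, with 0.2% DMSO. Incubation: room-temperature reaction. Technique: AMC fluorescence, 355/460 nm. Measure: % inhibition relative to enzyme controls and enzyme-free blanks.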
Platelet DG rel: platelet dense granule release activity | AID 1663 | inhibition, %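 (compounds screened at 7.5 µM in platelet-rich plasma)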 | human platelet-rich plasma, SFLLRN dense granule ATP release, luminescence | 300,000 compounds, 0.22% hits;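 active = mean replicate score, as percent of positive control, at or above 50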
KLK5 inh: kallikrein 5 (human) inhibition | recombinant hK5, fluorogenic AMC substrate cleavage | inhibition, % at 5 µM | 210,000 compounds, 0.59% hits | AID 873;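 active = inhibition of 40% or more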;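 note: 0% = enzyme controls without compound and 100% = no-enzyme blanks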
FXIa inh: factor XIa (human) inhibition; AID 798; 220,000 compounds, 0.14% hits; inhibition, % at 5 µM; P03951; purified FXIa, Boc-Glu-Ala-Arg-AMC fluorogenic substrate;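 active = inhibition of at least 40%; inactive = inhibition below 40%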;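 note: fluorescence of freed AMC excited at 355 nm; 0% = enzyme without compound and 100% = no enzyme blank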
FXIIa inh 1536: inhibitors of human coagulation factor XIIa | P00748 | purified FXIIa, Boc-QGR-AMC fluorogenic substrate, 2 h | inhibition, % at 5 µM | 220,000 compounds, 0.3% hits | AID 800; in the data active = inhibition above about 40%;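 note: 0% = enzyme with no compound and 100% = blank without enzyme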
Target sequence (P00748 20-372 limits assumed): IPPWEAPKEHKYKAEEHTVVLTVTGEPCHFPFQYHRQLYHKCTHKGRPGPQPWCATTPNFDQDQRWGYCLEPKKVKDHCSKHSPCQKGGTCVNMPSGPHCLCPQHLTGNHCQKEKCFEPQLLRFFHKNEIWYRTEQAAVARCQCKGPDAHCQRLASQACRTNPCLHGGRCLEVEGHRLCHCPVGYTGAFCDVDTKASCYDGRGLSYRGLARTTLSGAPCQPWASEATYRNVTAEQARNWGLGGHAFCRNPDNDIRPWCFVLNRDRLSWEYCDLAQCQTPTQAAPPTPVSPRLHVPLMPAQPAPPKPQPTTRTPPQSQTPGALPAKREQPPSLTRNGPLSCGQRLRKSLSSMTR
Target sequence (P00748 373-615 limits assumed): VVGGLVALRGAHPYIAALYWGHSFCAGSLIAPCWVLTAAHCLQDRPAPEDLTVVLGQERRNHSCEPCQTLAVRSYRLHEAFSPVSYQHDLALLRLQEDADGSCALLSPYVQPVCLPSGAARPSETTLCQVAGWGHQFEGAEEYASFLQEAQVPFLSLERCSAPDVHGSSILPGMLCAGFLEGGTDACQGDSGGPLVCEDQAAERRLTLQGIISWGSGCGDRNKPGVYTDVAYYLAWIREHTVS
* hit, by the source's call; / = not tested or not shown.

SMILES	Wee1 degr inh	thrombin 1536	Platelet DG rel	KLK5 inh	FXIa inh	FXIIa inh 1536
Cc1cc(C(=O)OCC(=O)Nc2cccc(S(=O)(=O)N(C)C)c2)c2ccccc2n1	10.7*	-0.6	17.7	-7.9	-4.6	4.0
CCN1CCCC1CNC(=O)C1CCN(C(=O)c2cc3sccc3n2Cc2ccc(F)cc2)CC1 (stereo not drawn)	11.8*	-5.2	-0.8	4.5	1.8	7.0
CCCC(C)NC(=O)c1ccc(OCc2ccc(Cl)cc2)c(OC)c1 (stereo not drawn)	-2.4	-8.4	-0.2	-7.4	-9.7	0.5
O=C(CCn1c(=S)oc2ccccc21)NCCC1=CCCCC1	10.7*	-11.7	-2.2	-1.6	-1.5	1.0
CC(C)CNC(=O)c1cccc(NC(=O)Cc2ccc(Br)cc2)c1	3.0	-1.2	-24.5	1.9	4.5	4.7
O=C1CCC/C(=N/NC(=O)C2CCN(S(=O)(=O)c3cccs3)CC2)C1	-0.7	-5.6	-4.1	-7.1	2.3	1.8
Cc1c(C#N)c(O)n(CCO)c(=O)c1N=Nc1ccc(S(N)(=O)=O)cc1	3.6	46.7*	-11.7	11.4	26.9	25.4
Cc1ccc(NC(=O)Nc2ccc3c(c2)nc(C)n3C)cc1C	7.0	-9.6	-9.9	/	-4.0	-3.8
Cc1ccc(NC(=O)COC(=O)C2=COCCO2)c([N+](=O)[O-])c1	9.3*	-5.7	2.6	-6.4	-10.9	7.1
COc1ccc(-n2c(C)cc3cc(OC(C)=O)ccc32)cc1	/	/	8.1	/	/	/
COc1cccc(C2CC(c3ccc(F)cc3)Nc3nc(N)nn32)c1 (stereo not drawn)	2.1	19.5	10.7	52.6*	14.2	12.0
S=C(NCCCn1ccnc1)Nc1cccc(Cl)c1	2.2	2.1	-15.2	/	2.3	9.9
CCOc1ccccc1C(=O)N[C@H](C(=O)Nc1nc2c(s1)CCCC2)C(C)C	1.4	-0.1	1.3	-2.1	0.1	7.8
Cc1occc1C(=O)Nc1cccnc1	-2.4	10.4	3.7	77.7*	2.9	5.4
Cc1ccc(NS(=O)(=O)N(C)C)cc1	9.8*	3.2	2.1	0.6	12.7	20.0
CCC(C)OC(=O)C1=C(C)OC23OC(N)=C(C#N)C12C(=O)c1ccccc13 (stereo not drawn)	0.0	-1.2	50.4*	-7.6	2.9	4.8
COC(=O)c1ccc(C(=O)OC)c(NC(=O)c2cc3ccccc3o2)c1	-0.9	/	/	/	/	/
O=C(Oc1cccc2cccnc12)c1ccco1	-1.0	0.5	-3.0	-17.6	3.1	13.2
S=c1[nH]ccn1-c1cccc(Cl)c1	5.3	27.7	12.1	23.2	1.7	2.5
CCOC(=O)c1ccc(NC(=O)COC)cc1	1.1	-2.5	-0.1	1.4	7.4	5.1
CCOC(=O)COc1ccc2nsnc2c1Cl	0.6	4.3	-1.4	101.7*	-4.8	-8.5
CC(=O)N1CCc2c(sc(NC(=O)C3CC3)c2-c2nc3ccccc3s2)C1	-1.8	-2.9	20.8	-8.4	0.1	51.1*
CCn1c(COc2ccccc2OC)nnc1SCC(=O)NC1CCCC1	/	/	-5.5	/	/	/
Cc1ccc(-n2ncc(Cl)c2C(=O)NC2CC2)cc1	2.0	-6.1	3.1	/	8.2	13.3
Cc1c(C(c2ccc(F)cc2)c2c(C)n(C)n(-c3ccccc3)c2=O)c(=O)n(-c2ccccc2)n1C	/	/	4.0	/	/	/
SMILES	Wee1 degr inh	thrombin 1536	Platelet DG rel	KLK5 inh	FXIa inh	FXIIa inh 1536
O=C(Nc1ccc2snnc2c1)Nc1cccc2ccccc12	0.6	4.0	-2.6	3.1	18.1	22.1
Cc1cc(C(F)(F)F)c(C#N)c(SCC(=O)NC(C)(C)C)n1	0.2	7.7	-5.7	41.8*	15.7	35.9
c1ccc(-c2ccc(-c3nc(-c4ccccn4)no3)cc2)cc1	-4.5	3.0	94.8*	-6.9	4.7	-7.5
O=C(Nc1cccc(O)c1)c1noc2c1CCCCC2	3.5	-7.2	63.8*	-8.2	-4.0	3.9
CC1(c2ccccc2Cl)NC(=O)N(CC(=O)c2ccc3c(c2)OCO3)C1=O (stereo not drawn)	/	/	2.7	/	/	/
COc1ccc(/C=C(\C#N)c2n[nH]c(Cn3cncn3)n2)cc1	-1.6	4.5	-2.0	21.4	12.3	48.0*
C#CCSc1nncn1C(=O)/C=C/c1ccccc1	-0.2	90.2*	0.3	35.4	30.0	30.6
c1ccc(-c2nc(-c3ccccn3)no2)cc1	-2.8	2.0	-9.6	-0.6	8.2	13.8
O=S(=O)(c1ccccc1)N1CCN(c2ccccc2)CC1	/	/	-3.2	/	/	/
Cc1cc(N2C3CCC2CC(O)(c2ccc(F)cc2)C3)nc(-c2ccccc2)n1 (stereo not drawn)	-0.8	-7.3	5.5	-1.0	-12.1	-3.7
Cc1cc2c(c(=O)n1C)C(Cc1ccccc1)C(C#N)=C(N)O2 (stereo not drawn)	-2.7	-1.8	2.4	11.1	14.3	45.4*
CCOC(=O)c1c(C)nc(C(Cl)(Cl)Cl)nc1N	2.4	8.5	1.1	6.9	6.4	5.5
Cc1c(C)c2ccc(OCC(=O)Nc3ccccn3)c(C)c2oc1=O	/	/	52.2*	/	/	/
Cc1cc(C(=O)Nc2ccc(N3CCOCC3)cc2)c2ccccc2n1	2.0	-0.1	-4.2	1.1	11.3	44.5*
O=C(NCc1ccccc1)NC(=O)c1ccncc1	-1.2	3.5	15.5	40.1*	3.0	18.5
CCOC(=O)c1c(N)sc(C(=O)Nc2ccc3c(c2)OCO3)c1C	-1.5	-1.9	56.4*	2.2	-1.1	7.6
O=[N+]([O-])c1c(Nc2ccccn2)cc(Cl)c2nonc12	-0.5	2.0	59.4*	2.7	3.0	9.0
Cc1nn(-c2nc3ccccc3[nH]2)c(=O)c2ccccc12	-7.4	/	81.0*	-2.3	4.1	5.8
COC(=O)c1cccc(NS(=O)(=O)c2ccc(OC)c(OC)c2)c1C	-2.6	1.9	8.3	10.2	-0.1	49.6*
C#CCNC(=O)/C=C/c1ccc(C)cc1	-0.9	4.2	-9.4	-3.9	9.0	15.3
COc1cc([N+](=O)[O-])ccc1NC(=O)CCCOc1cccc(C)c1	-0.9	3.9	1.1	-0.7	2.5	4.3
CSCC[C@H](NC(=O)[C@H](Cc1ccccc1)n1c(=O)[nH]c2ccccc2c1=O)C(=O)N1CCC(C(=O)O)CC1	/	/	-0.1	/	/	/
CCOC(=O)N1CCC(N2C(=O)c3ccccc3C2Nc2cc(OC)c(OC)c(OC)c2)CC1 (stereo not drawn)	-1.1	-5.0	63.9*	-6.7	5.3	9.9
Cc1cc(Cl)c(S(=O)(=O)N2CCCCCC2)cc1OCC(N)=O	-2.2	31.9	/	41.3*	8.6	12.9
C/C(=N\NC(=O)c1nn(C)cc1Br)c1cccc(NC(=O)C2CCCC2)c1	-2.5	-2.6	-6.1	-0.3	4.4	9.3
CN1CCN(C(=O)c2ccc3c(=O)n4c(nc3c2)CCCCC4)CC1	-2.0	13.4	11.2	42.3*	2.4	8.0
